4 compounds from publication PMC5668642 (Biochemistry and Biophysics Reports, 2015) can be followed below.

In experiment [1] the target is T1, PLCδ1-PH domain (Rattus norvegicus, UniProt P10688).
T1 sequence (P10688 1-131): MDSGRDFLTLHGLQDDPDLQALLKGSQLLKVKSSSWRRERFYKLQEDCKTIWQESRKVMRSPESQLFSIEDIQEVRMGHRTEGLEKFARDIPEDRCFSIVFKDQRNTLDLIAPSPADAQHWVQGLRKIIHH
Description: Isothermal titration calorimetry, PLCδ1-PH domain. It counts as binding. The settings on record: 25 °C; 20 mM HEPES pH 7.4, 0.16 M KCl. The gist of the method: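 Rat PLCδ1-PH domain (residues 1–131, E. coli BL21-DE3) at 200 μM, dialysed into 20 mM HEPES pH 7.4 with 0.16 M KCl. Titrated at 25 °C, 500 rpm, with 20 × 2 µL injections at 2.0 min intervals of test compound (2 mM) dissolved in the final dialysate. ΔG derived as ΔH − TΔS.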
On the technique in general: Isothermal titration calorimetry measures the heat released or taken up as one component is titrated into another.

For experiment [2], the target named is T2, AKT1-PH domain (Homo sapiens, UniProt P31749). Description: Isothermal titration calorimetry, AKT1-PH domain. The experiment is classed as binding. Particulars: 25 °C. A digest of the protocol: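 Human AKT1-PH domain (residues 1–121, E. coli BL21-DE3) in the sample cell at 25 °C, 500 rpm. Titrated with 20 × 2 µL injections of test compound (2 mM) at 2.0 min intervals. ΔG derived as ΔH − TΔS.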

Experiment [3] concerns the target T1, PLCδ1-PH domain. Description: Competitive protein-to-membrane FRET displacement assay. The experiment is classed as binding. A digest of the protocol:
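Rat PLCδ1-PH (1-131) is prebound to excess PC/PE/PS/dPE/PI(4,5)P2 (56:20:20:1:3) vesicles (100 µM total lipid) in 20 mM Tris pH 7.4, 0.16 M NaCl, at room temperature. Compound is titrated 0–70 µM. Protein-to-membrane FRET is read at ex 280/em 505 nm, corrected for PC/PE/PS/dPE (59:20:20:1) vesicles, dilution and dPE background. Apparent KI comes from a nonlinear least-squares fit.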

Experiment [4] concerns the target T1, PLCδ1-PH domain. Description: Competitive surface plasmon resonance assay, PI. The settings on record: for inhibition at 5 µM: pH 7.4, read-out: Relative inhibitory activity (%), PI(4,5)P2/PLCδ1-PH. The experiment is classed as binding. The gist of the method: (§1)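 L1 chip, 25 °C, 20 mM HEPES pH 7.4, 0.16 M KCl, 30 µL/min. Active surface PC/PE/PS/PIP (57:20:20:3): PI(4,5)P2 for rat PLCδ1-PH (1-131), PI(3,4,5)P3 for human AKT1-PH (1-121) and mouse GRP1-PH (1-127), PI(3,4)P2 for human TAPP1-PH (180-305). BSA-blocked PC/PE/PS reference. Domain (500 nM) preincubated 30 min with compound (0–20 or 0–200 µM). % inhibition from RU at 180 s; IC50 by Langmuir fit; triplicates.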

The subject of experiment [5] is GFP-tagged PLCδ1-PH domain in A549 cells. Description: Cellular translocation of GFP-tagged PLCδ1-PH domain. The experiment is classed as cell-based, Human. Particulars: 0–100 μM, 30 min. A digest of the protocol: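 A549 cells grown on coverslips in RPMI-1640 with 10% heat-inactivated FBS and penicillin/streptomycin at 37 °C, 5% CO₂. Transfected 24 h after seeding with GFP-PLCδ1-PH using polyethylenimine in Opti-MEM, then returned to complete medium after 24 h. Cells washed into serum-free medium and exposed to test compound (5–100 µM; DMSO <5%) for 30 min. PBS-washed, fixed in 4% paraformaldehyde for 15 min, and imaged by confocal at 488 nm excitation.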

The target of another experiment is T3, GRP1-PH domain (Mus musculus, UniProt O08967).
T3 sequence (O08967 264-380 limits assumed): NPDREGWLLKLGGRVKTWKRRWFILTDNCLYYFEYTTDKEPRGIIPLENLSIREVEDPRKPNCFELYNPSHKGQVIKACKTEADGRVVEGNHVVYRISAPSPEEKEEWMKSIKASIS
Description: Competitive surface plasmon resonance assay, PI. Particulars: for inhibition at 5 µM: read-out: Relative inhibitory activity (%), PI(3,4,5)P3/GRP1-PH. The experiment is classed as binding. The gist of the method:
as §1
On the technique in general: In SPR one partner is held on a chip, and binding of the other changes the refractive index at the surface.

Experiment [6] concerns the target T1, PLCδ1-PH domain. Description: Liposome pull-down assay, PI. It counts as binding. Particulars: protein 50 μM; compound 100 μM; PC/PE/PS/PI(4,5)P2 (57:20:20:3). A digest of the protocol:
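Sucrose-loaded PC/PE/PS/PI(4,5)P₂ vesicles made by sonication and extrusion, pelleted at 100,000g, and resuspended in 20 mM Tris pH 7.4 with 100 mM KCl and 5 mM MgCl₂. Rat PLCδ1-PH domain incubated with vesicles (40 µg in 100 µL) for 30 min with 0.3 mg/mL BSA, with or without test compound; PC/PE/PS vesicles as control. Spun at 100,000g for 30 min at 4 °C; supernatant and pellet run on Coomassie-stained SDS-PAGE.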

Experiment [7] addresses T2, AKT1-PH domain. Description: Competitive surface plasmon resonance assay, PI. The settings on record: for inhibition at 5 µM: read-out: Relative inhibitory activity (%), PI(3,4,5)P3/AKT1-PH. The experiment is classed as binding. A digest of the protocol:
as §1

The target of experiment [8] is T2, AKT1-PH domain. Description: Liposome pull-down assay, PI. Particulars: protein 50 μM; compound 100 μM; PC/PE/PS/PI(3,4,5)P3 (57:20:20:3). The experiment is classed as binding. The gist of the method: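 Human AKT1-PH (1-121) is incubated 30 min with 40 µg sucrose-loaded, sonicated/extruded vesicles (± compound) in 20 mM Tris pH 7.4, 100 mM KCl, 5 mM MgCl2, 0.3 mg/mL BSA. Vesicles were pelleted beforehand at 100,000g, 4 °C. Bound and free protein are separated at 100,000g, 30 min, 4 °C. Supernatant and pellet are run on Coomassie-stained SDS-PAGE.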

The target of another experiment is TAPP1-PH domain (Homo sapiens, UniProt Q9HB21). Description: Competitive surface plasmon resonance assay, PI. The experiment is classed as binding. Particulars: for inhibition at 5 µM: read-out: Relative inhibitory activity (%), PI(3,4)P2/TAPP1-PH. The gist of the method:
as §1

Experiment [9] has as its target T1, PLCδ1-PH domain. Description: Circular dichroism of PLCδ1-PH domain with compounds. The settings on record: PLCδ1-PH 1 μM; 10 mM phosphate, 10 mM NaCl, pH 7.2. A digest of the protocol: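 Rat PLCδ1-PH domain (residues 1-131, expressed in E. coli BL21-DE3) is scanned by far-UV CD from 190 to 245 nm, alone and with test compounds present.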

T2 sequence (P31749 1-121): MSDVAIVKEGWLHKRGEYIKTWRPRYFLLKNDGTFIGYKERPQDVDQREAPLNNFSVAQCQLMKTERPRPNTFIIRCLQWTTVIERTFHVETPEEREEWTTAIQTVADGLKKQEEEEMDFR
Chain of TAPP1-PH domain (Q9HB21 180-305): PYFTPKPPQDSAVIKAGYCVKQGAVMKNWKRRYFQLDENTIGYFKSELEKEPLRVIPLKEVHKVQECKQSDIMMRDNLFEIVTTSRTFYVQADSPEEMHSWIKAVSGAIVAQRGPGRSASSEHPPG

In the case of `O=[N+]([O-])c1ccc(Cn2cc(CO)nn2)cc1` [CIP-1], the “ITC titration behaviour with PLCδ1-PH domain” value at PLCδ1-PH domain [1] is reported as “exothermic reaction with one-step binding mechanism”. For the same compound, the “ITC titration behaviour with AKT1-PH domain” value on AKT1-PH domain [2] is on record as “exothermic reaction with two-step binding mechanism”. This compound also came in with a Ki on PLCδ1-PH domain [3] of 60400 nM. The IC50 on PLCδ1-PH domain [4] came out at 113 ± 7 nM; on GRP1-PH domain, 145 ± 11 nM; at AKT1-PH domain [7] it was 175 ± 21 nM; on TAPP1-PH domain, 647 ± 33 nM. Besides, the inhibition at 5 µM at PLCδ1-PH domain [4] was determined as 83 ± 4%; at GRP1-PH domain, 56 ± 3%; on AKT1-PH domain [7], 44 ± 2%; on TAPP1-PH domain it was 18 ± 2%. The “Displacement of PLCδ1-PH domain from plasma membrane (confocal images)” value in [5] is listed as “extent of displacement of PLCδ1-PH domain from PM is lowered”. For the same compound, the “Inhibition of PLCδ1-PH domain binding to PI(4,5)P2 containing liposomes (SDS-PAGE)” value on PLCδ1-PH domain [6] was “not that efficient in displacing the PLCδ1-PH domain”. Also, the “Inhibition of PI(3,4,5)P3/AKT1-PH domain interaction (SDS-PAGE)” value on AKT1-PH domain [8] is “more strongly than compound CIP-4”. The “Change in secondary structural pattern of PLCδ1-PH domain (far UV-CD)” value at PLCδ1-PH domain [9] was “almost no change”.
In the case of `OCc1cn(Cc2ccccc2)nn1` [CIP-2], the IC50 was found to be 159 ± 11 nM at PLCδ1-PH domain [4], 216 ± 9 nM at GRP1-PH domain, 315 ± 32 nM at AKT1-PH domain [7] and 106 ± 8 nM on TAPP1-PH domain. Besides, the inhibition at 5 µM at PLCδ1-PH domain [4] came out at 62 ± 3%; at GRP1-PH domain it was 58 ± 5%; on AKT1-PH domain [7], 55 ± 2%; on TAPP1-PH domain, 41 ± 4%.
On to `Cn1cc(CO)nn1` [(1-methyl-1H-1,2,3-triazol-4-yl)methanol, reference compound], for which, at PLCδ1-PH domain [4] (competitive SPR, negative control, data not shown), the “Effect on PLCδ1-PH domain binding to PC/PE/PS/PI(4,5)P2 liposome” value is “did not affect”.
For the compound `CCOC(=O)Cn1cc(CO)nn1` [CIP-3], at AKT1-PH domain [7], the inhibition at 5 µM amounted to 4 ± 1%.

As usually defined, the Ki is the equilibrium dissociation constant of an inhibitor or competing ligand from its target. What is called IC50 is the concentration that inhibits the measured activity by half. A lower IC50 goes with greater potency in that assay.
